Data as given in ChEMBL document CHEMBL2311350, “Discovery of a novel phenylethyl benzamide glucokinase activator for the treatment of type 2 diabetes mellitus” (Bioorg Med Chem Lett, 2013).
One block for each compound: values may come before it.

Experiments:
Hexokinase-4 [1] = biological target: T1, Hexokinase-4 (Homo sapiens, UniProt P35557); experiment: Induction of human pancreatic glucokinase activity at 5 mM glucose concentration
T1 sequence (P35557 whole entry): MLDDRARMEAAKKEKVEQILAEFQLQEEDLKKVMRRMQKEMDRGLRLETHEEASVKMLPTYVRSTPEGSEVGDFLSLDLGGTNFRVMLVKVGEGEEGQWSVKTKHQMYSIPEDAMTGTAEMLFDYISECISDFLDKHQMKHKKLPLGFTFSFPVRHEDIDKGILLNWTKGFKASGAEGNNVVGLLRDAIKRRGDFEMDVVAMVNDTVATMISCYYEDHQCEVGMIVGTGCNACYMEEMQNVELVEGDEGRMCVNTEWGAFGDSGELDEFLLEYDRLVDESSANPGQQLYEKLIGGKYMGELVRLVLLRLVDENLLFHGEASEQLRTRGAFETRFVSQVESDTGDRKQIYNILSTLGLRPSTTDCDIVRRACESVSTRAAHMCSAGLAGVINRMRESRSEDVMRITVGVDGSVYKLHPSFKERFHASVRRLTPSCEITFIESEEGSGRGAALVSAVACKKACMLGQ
Procedure, shortened: (§1)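 Enzymatic assay with purified recombinant human pancreatic or liver glucokinase, read as fold increase in activity at 5.0 mM glucose. EC50 is the mean of at least duplicate runs. For the pancreatic enzyme, glucose S0.5 and Vmax were also determined.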

[2] = Volume of distribution in dog; type: ADME, organism-based, Canis lupus familiaris; settings: in vivo
Procedure, shortened: (§2)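 Pharmacokinetics in mice and dogs after a single intravenous dose and a single oral dose. Clearance, volume of distribution, elimination half-life and oral bioavailability (F) were derived.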

Hexokinase-4 [3] = biological target: T1, Hexokinase-4; experiment: Induction of human hepatic glucokinase activity at 5 mM glucose concentration; procedure, shortened: as §1
[4] = Metabolic stability in dog liver microsomes assessed as compound remaining after 60 mins; type: ADME, Canis lupus familiaris, Microsome; settings: read-out: Stability
Procedure, shortened: (§3)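 Compound incubated for 1 h with mouse, dog or human liver microsomes. Percent of parent compound remaining was measured.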

Cytochrome P450 2D6 = Cytochrome P450 2D6 (Homo sapiens, UniProt P10635); experiment: Inhibition of CYP2D6 (unknown origin) at 25 to 50 uM; type: ADME
Chain of Cytochrome P450 2D6 (P10635 whole entry): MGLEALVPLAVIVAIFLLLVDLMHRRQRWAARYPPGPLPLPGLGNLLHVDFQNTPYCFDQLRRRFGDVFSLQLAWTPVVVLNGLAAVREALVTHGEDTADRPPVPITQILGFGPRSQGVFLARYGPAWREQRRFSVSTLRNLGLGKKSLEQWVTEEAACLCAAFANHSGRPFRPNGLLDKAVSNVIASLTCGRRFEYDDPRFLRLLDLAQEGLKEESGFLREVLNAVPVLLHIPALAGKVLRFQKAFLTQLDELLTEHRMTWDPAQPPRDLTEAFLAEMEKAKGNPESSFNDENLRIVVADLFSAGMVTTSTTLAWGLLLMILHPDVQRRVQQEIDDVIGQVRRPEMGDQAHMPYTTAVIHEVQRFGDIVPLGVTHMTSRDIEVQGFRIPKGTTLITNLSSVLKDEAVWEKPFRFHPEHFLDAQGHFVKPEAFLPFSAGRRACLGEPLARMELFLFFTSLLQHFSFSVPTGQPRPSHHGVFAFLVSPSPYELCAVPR

[5] = Metabolic stability in mouse liver microsomes assessed as compound remaining after 60 mins; type: ADME, Microsome; settings: read-out: Stability; procedure, shortened: as §3
[6] = Metabolic stability in human liver microsomes assessed as compound remaining after 60 mins; type: ADME, Microsome; settings: read-out: Stability; procedure, shortened: as §3
Cytochrome P450 3A4 = Cytochrome P450 3A4 (Homo sapiens, UniProt P08684); experiment: Inhibition of CYP3A4 (unknown origin) at 25 to 50 uM; type: ADME
Chain of Cytochrome P450 3A4 (P08684 whole entry): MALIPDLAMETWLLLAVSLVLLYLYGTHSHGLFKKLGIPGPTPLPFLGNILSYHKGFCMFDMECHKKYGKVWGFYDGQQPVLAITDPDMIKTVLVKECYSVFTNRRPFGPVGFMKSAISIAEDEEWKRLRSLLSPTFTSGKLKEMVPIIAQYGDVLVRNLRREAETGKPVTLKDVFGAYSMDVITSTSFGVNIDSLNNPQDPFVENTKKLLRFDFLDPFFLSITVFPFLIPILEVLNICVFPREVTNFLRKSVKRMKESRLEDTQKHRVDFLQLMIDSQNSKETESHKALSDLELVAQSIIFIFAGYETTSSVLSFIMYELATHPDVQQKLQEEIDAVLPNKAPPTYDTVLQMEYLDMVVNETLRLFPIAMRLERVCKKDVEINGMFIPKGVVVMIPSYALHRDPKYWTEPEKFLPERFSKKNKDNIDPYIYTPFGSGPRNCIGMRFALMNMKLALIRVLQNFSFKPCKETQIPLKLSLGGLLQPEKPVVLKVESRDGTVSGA

Cytochrome P450 1A2 = biological target: T2, Cytochrome P450 1A2 (Homo sapiens, UniProt P05177); experiment: Inhibition of CYP1A2 (unknown origin) at 25 to 50 uM; type: ADME
T2 sequence (P05177 whole entry): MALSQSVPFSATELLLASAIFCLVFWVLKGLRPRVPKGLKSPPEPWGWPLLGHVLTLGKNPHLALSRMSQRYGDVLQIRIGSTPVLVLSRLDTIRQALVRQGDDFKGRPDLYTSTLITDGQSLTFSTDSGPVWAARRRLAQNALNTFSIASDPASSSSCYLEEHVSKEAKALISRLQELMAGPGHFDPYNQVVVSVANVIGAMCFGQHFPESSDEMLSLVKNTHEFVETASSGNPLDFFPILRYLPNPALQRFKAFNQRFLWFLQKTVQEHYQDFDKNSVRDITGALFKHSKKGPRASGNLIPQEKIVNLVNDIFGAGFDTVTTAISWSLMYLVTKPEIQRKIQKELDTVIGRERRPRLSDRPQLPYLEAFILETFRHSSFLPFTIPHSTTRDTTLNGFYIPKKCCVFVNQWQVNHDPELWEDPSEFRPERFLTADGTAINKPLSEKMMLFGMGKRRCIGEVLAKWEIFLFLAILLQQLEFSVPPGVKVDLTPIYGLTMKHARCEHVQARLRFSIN

[7] = Volume of distribution in mouse; type: ADME, organism-based; settings: in vivo; procedure, shortened: as §2
[8] = Clearance in dog; type: ADME, organism-based, Canis lupus familiaris; settings: in vivo; procedure, shortened: as §2
Mus musculus [9] = species on record: Mus musculus; experiment: Toxicity in ob/ob mouse assessed as effect on body weight; type: organism-based; settings: in vivo
Procedure, shortened: (§4)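 ob/ob mice dosed orally and repeatedly in a subchronic study. Blood glucose, serum lipids and body weight were monitored.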

[10] = Bioavailability in mouse; type: ADME, organism-based; settings: in vivo; procedure, shortened: as §2
[11] = Elimination half life in mouse; type: ADME, organism-based; settings: in vivo, read-out: beta t1/2 (converted); procedure, shortened: as §2
Mus musculus [12] = experiment: Toxicity in C57BL/J mouse assessed as hypoglycemic risk at 150 mg/kg; type: organism-based; parameters: dose 150 mg/kg; settings: in vivo
Procedure, shortened: (§5)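 C57BL/J6 mice given oral dosing followed by an oral glucose tolerance test. Plasma glucose was tracked over time and glucose AUC reduction calculated. Several doses were tested, including 50 and 150 mg/kg. Hypoglycemia risk was judged from the glucose profiles.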

Cytochrome P450 2C19 = Cytochrome P450 2C19 (Homo sapiens, UniProt P33261); experiment: Inhibition of CYP2C19 (unknown origin) at 25 to 50 uM; type: ADME
Chain of Cytochrome P450 2C19 (P33261 whole entry): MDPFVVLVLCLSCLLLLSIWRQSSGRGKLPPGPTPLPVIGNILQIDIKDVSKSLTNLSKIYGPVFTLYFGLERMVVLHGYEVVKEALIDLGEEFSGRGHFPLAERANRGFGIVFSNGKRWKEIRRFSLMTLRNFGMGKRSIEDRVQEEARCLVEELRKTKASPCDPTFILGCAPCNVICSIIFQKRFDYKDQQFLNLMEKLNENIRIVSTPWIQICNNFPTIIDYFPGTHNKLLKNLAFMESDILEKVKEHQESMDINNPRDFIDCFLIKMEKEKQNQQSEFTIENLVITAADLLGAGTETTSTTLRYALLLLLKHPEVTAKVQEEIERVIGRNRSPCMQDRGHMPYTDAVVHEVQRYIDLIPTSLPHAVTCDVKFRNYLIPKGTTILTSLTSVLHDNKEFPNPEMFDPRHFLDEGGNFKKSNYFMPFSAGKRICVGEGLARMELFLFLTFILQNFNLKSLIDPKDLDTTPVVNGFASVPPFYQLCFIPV

Mus musculus [13] = species on record: Mus musculus; experiment: Toxicity in ob/ob mouse assessed as effect on serum lipid level; type: organism-based; settings: in vivo; procedure, shortened: as §4
Mus musculus [14] = experiment: Increase in oral glucose tolerance in C57BL/J mouse assessed as reduction in glucose area under curve at 50 mg/kg by OGTT; type: functional; parameters: scale not given: the % may be the effect or the level left; procedure, shortened: as §5
[15] = Elimination half life in dog; type: ADME, organism-based, Canis lupus familiaris; settings: in vivo, read-out: beta t1/2 (converted); procedure, shortened: as §2
Cytochrome P450 2C9 = Cytochrome P450 2C9 (Homo sapiens, UniProt P11712); experiment: Inhibition of CYP2C9 (unknown origin) at 25 to 50 uM; type: ADME
Chain of Cytochrome P450 2C9 (P11712 whole entry): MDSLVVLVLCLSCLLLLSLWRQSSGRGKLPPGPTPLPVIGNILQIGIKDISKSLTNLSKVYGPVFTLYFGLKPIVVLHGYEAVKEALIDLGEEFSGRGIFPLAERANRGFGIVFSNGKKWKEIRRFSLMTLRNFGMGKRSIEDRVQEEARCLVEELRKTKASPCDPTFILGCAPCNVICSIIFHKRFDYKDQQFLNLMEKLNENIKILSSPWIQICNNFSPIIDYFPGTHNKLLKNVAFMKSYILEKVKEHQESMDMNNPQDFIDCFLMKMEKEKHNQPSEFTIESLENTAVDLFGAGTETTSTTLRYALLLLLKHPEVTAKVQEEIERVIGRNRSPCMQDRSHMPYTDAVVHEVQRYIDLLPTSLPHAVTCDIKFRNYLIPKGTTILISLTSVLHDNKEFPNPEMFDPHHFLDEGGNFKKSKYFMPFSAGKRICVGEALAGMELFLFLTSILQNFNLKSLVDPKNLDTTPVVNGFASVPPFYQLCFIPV

[16] = Clearance in mouse; type: ADME, organism-based; settings: in vivo; procedure, shortened: as §2
[17] = Bioavailability in dog; type: ADME, organism-based, Canis lupus familiaris; settings: in vivo; procedure, shortened: as §2
Mus musculus [18] = experiment: Increase in oral glucose tolerance in C57BL/J mouse assessed as reduction in glucose area under curve at 300 mg/kg by OGTT; type: functional; parameters: scale not given: the % may be the effect or the level left

EC50 (Hexokinase-4 [1]): 0.115 µM
SMILES: COC[C@H](C)Oc1cc(/C=C/c2ccccc2OC)cc(C(=O)Nc2ccn(C)n2)c1

EC50 (Hexokinase-4 [1]): 0.08 µM
SMILES: COC[C@H](C)Oc1cc(/C=C/c2ccccc2F)cc(C(=O)Nc2ccn(C)n2)c1

EC50 (Hexokinase-4 [1]): 0.283 µM
SMILES: COC[C@H](C)Oc1cc(/C=C/c2ccccc2[N+](=O)[O-])cc(C(=O)Nc2ccn(C)n2)c1

EC50 (Hexokinase-4 [1]): 0.855 µM
SMILES: COC[C@H](C)Oc1cc(CCc2cc(F)cc(F)c2F)cc(C(=O)Nc2ccn(C)n2)c1

EC50 (Hexokinase-4 [1]): 0.132 µM
SMILES: COC[C@H](C)Oc1cc(/C=C/c2cccc(C)n2)cc(C(=O)Nc2ccn(C)n2)c1

EC50 (Hexokinase-4 [1]): 0.848 µM
SMILES: COC[C@H](C)Oc1cc(/C=C/c2cc(F)cc(F)c2F)cc(C(=O)Nc2ccn(C)n2)c1

EC50 (Hexokinase-4 [1]): 0.216 µM
SMILES: COC[C@H](C)Oc1cc(CCc2ccc(F)cc2)cc(C(=O)Nc2ccn(C)n2)c1

Vd [2]: 0.49 L/kg
EC50 (Hexokinase-4 [3]): 0.085 µM
remaining at 1 h [4]: > 60%
inhibition (INH) (Cytochrome P450 2D6): Not Active
remaining at 1 h [5]: > 60%
remaining at 1 h [6]: > 60%
inhibition (INH) (Cytochrome P450 3A4): Not Active
inhibition (INH) (Cytochrome P450 1A2): Not Active
Vd [7]: 0.33 L/kg
clearance [8]: 7.17 mL/min/kg
bioavailability [10]: 66%
half-life [11]: 2.6 h
inhibition (INH) (Cytochrome P450 2C19): Not Active
EC50 (Hexokinase-4 [1]): 0.07 µM
half-life [15]: 2.6 h
inhibition (INH) (Cytochrome P450 2C9): Not Active
clearance [16]: 2.5 mL/min/kg
bioavailability [17]: 85%
SMILES: COC[C@H](C)Oc1cc(CCc2c(F)cccc2F)cc(C(=O)Nc2ccc(C(=O)O)cn2)c1
Activity (Mus musculus [9]): Non-toxic
Activity (Mus musculus [12]): Toxic
Activity (Mus musculus [13]): Non-toxic
Activity (Mus musculus [14]): 29.6%

EC50 (Hexokinase-4 [1]): 0.131 µM
SMILES: COC[C@H](C)Oc1cc(CCc2c(F)cccc2F)cc(C(=O)Nc2ccn(C)n2)c1

EC50 (Hexokinase-4 [1]): 0.119 µM
SMILES: COC[C@H](C)Oc1cc(/C=C/c2ccc(F)cc2)cc(C(=O)Nc2ccn(C)n2)c1

bioavailability [17]: 100%
SMILES: COC[C@H](C)Oc1cc(Oc2cc(F)cc(F)c2)cc(C(=O)Nc2ccc(C(=O)O)cn2)c1

EC50 (Hexokinase-4 [1]): 0.284 µM
SMILES: COC[C@H](C)Oc1cc(/C=C/c2ccc([N+](=O)[O-])cc2)cc(C(=O)Nc2ccc(C(=O)O)cn2)c1

SMILES: CN(C)C(=N)NC(=N)N [METFORMIN]
Activity (Mus musculus [18]): 29.9%

EC50 (Hexokinase-4 [1]): 0.2 µM
SMILES: COC[C@H](C)Oc1cc(/C=C/c2cc(F)ccc2F)cc(C(=O)Nc2ccn(C)n2)c1

EC50 (Hexokinase-4 [1]): 0.184 µM
SMILES: COC[C@H](C)Oc1cc(CCc2ccc(F)cc2F)cc(C(=O)Nc2ccn(C)n2)c1

EC50 (Hexokinase-4 [1]): 0.778 µM
SMILES: COC[C@H](C)Oc1cc(/C=C/c2cc(F)cc(F)c2F)cc(C(=O)Nc2ccc(C(=O)O)cn2)c1

EC50 (Hexokinase-4 [1]): 0.109 µM
SMILES: COC[C@H](C)Oc1cc(/C=C/c2ccc(F)cc2F)cc(C(=O)Nc2ccn(C)n2)c1

EC50 (Hexokinase-4 [1]): 0.852 µM
SMILES: COC[C@H](C)Oc1cc(/C=C/c2ccc([N+](=O)[O-])cc2)cc(C(=O)Nc2ccn(C)n2)c1

EC50 (Hexokinase-4 [1]): 0.161 µM
SMILES: COC[C@H](C)Oc1cc(/C=C/c2c(F)cccc2F)cc(C(=O)Nc2ccn(C)n2)c1
